Compound activity: PubChem, several laboratories
p47phox inh: p47phox/p22phox peptide binding inhibitors, primary screen, biochemical, uHTS, NADPH oxidase regulatory subunit. 220,000 compounds, 0.53% hits. fluorescence polarization, 2 h. inhibition, % at 24.7 µM. Neutrophil cytosol factor 1 (Homo sapiens), P14598;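 active = inhibition above about 30%, limit read from the data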;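 note: 0% = p47phox with labelled peptide and 100% = labelled peptide alone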
Target sequence (P14598 whole entry, looked up): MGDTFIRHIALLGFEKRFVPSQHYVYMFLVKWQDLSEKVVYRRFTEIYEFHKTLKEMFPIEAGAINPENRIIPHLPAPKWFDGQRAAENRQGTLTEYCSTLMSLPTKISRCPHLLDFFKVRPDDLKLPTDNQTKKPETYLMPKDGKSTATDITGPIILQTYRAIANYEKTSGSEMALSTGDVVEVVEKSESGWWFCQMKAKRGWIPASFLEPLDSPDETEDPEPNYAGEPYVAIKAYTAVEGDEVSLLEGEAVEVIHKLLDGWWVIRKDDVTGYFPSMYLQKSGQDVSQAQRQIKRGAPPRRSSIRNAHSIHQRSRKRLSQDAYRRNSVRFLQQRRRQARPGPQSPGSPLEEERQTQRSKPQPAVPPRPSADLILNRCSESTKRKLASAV
Dynein transport: inhibitors of GR-EGFP nuclear translocation, primary screen, dynein cargo transport inhibitor project, imaging, high-content, 3617.4 mouse cells | test concentration mostly 20 µM; stimulated with dexamethasone, 1 µM; active compounds read low | z-score, hits read low | 220,000 compounds, 0.47% hits | AID 1381, 2008;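 active = plate z-score of nuclear minus cytoplasmic receptor signal below a set negative limit, without overly bright fluorescence or cell loss, cut at about -3.5 in these data, passing the limit was not always enough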;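 note: z-score of nuclear minus cytoplasmic ring GR-EGFP intensity difference per well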
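medium = tetracycline-free induction medium containing charcoal-stripped FBS | also added = 1.0 µM final dexamethasone stimulus | schedule = 48 h induction, 1 h compound, 30 min dex at 37 °C | technique = fixed, Hoechst-stained cells imaged at 10x for EGFP | measure = GR-EGFP nuclear translocation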
p-CIP stab down: p/CIP-EGFP fusion destabilizers, primary screen, fluorescence, F442A cells; Q05BA5; 290,000 compounds, 0.01% hits; 16 h; decrease of EGFP signal, % at 10 µM;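 active = EGFP signal decrease of at least 30% at 10 µM or well 3 SD below plate mean, unless failing retest; inactive = the rest, including hits failing retest or dose response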
RAM network inh: inhibitors of the yeast RAM network, primary screen, dse1pr::URA3 reporter, 5-FOA selection. inhibition, % at 50 µM. S. cerevisiae dse1pr::URA3 reporter, 5-FOA growth OD615, 2 d; analog-sensitive cbk1-as2 kinase mutant strain. 190,000 compounds, 1.8% hits;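 active = inhibition above a set limit, 3 SD over mean compound inhibition, cut at about 8.4% in these data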;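 note: 0% = DMSO-only wells with no growth and 100% = 10 µM 1-NA-PP1 full growth; inhibition rescues growth on 5-FOA so higher OD means more RAM inhibition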
Starred values were filed as active, the others as inactive; . = no result given; + = active, no number. A selection: hits, their analogues and other compounds. The true share with any hit is near 1.9%.

SMILES | p47phox inh | Dynein transport | p-CIP stab down | RAM network inh
COc1ccc(S(=O)(=O)N2CCOC2CNC(=O)C(=O)NCCc2ccc(S(N)(=O)=O)cc2)cc1 (stereo not drawn) | . | . | -6 | .
Nc1ncc(-c2ccc([N+](=O)[O-])cc2)cn1 | 78* | -0.48 | 4 | 1
COc1ccc(C)cc1NS(=O)(=O)c1ccc2c(c1)CCN2C(C)=O | . | . | -1 | .
O=C(Nc1ccn(Cc2ccccc2F)n1)c1ccc(COc2cccc(Br)c2)cc1 | -5 | -1.2 | -5 | 11*
Cc1cccn2c(=O)c(C=NCCO)c(Nc3ccc(Cl)cc3)nc12 | -2 | 2.3 | 4 | 8.9*
CCCCn1nc(C(=O)Nc2nc3c(s2)CCCC3)c2ccccc2c1=O | -23 | -0.58 | -3 | 3
Cc1cccc(N=Nc2c(C)c(C#N)c(O)[nH]c2=O)c1 | 79* | -0.38 | -8 | 7
c1ccc(OCc2nc3c4c(ncn3n2)-c2ccccc2CC42CCCC2)cc1 | -19 | -0.79 | 5 | 8.4*
O=C(CCC(=O)N1CCN(c2cccc(Cl)c2)CC1)N1CCN(c2ccccc2)CC1 | . | . | -9 | .
O=C(c1ccccc1)C1CN(c2ccccc2)CC1c1ccc(Cl)cc1 (stereo not drawn) | -7 | -0.39 | -2 | 5
COc1ccc(OC)c(-c2cc(C(=O)N3CCCc4ccccc43)no2)c1 | -9 | 1.9 | -7 | 9.3*
O=C(OCC(=O)c1c[nH]c2ccccc12)c1ccco1 | -1 | -0.28 | 3 | 0
COc1ccc(CNC(=O)CSc2nc3[nH]ncc3c(=O)n2-c2ccccc2Br)cc1 | -1 | 0.39 | -2 | -1
COc1ccc(/C=C/c2cc(=O)c3cc(Cl)ccc3o2)cc1 | -5 | 0.21 | -20 | 10*
O=c1nc(N/N=C/c2c[nH]c3ccccc23)cn[nH]1 | -16 | 0.6 | 3 | .
CCCn1c(SCC(=O)Nc2ccc(C(=O)Nc3ccccc3OC)cc2)n[nH]c1=O | -8 | -0.47 | -3 | 9.2*
C#CCn1c(=NC(=O)c2cc(-c3cccs3)nc3ccccc23)sc2cc(S(N)(=O)=O)ccc21 | 1 | -0.94 | -2 | 9.7*
Cc1ccccc1CN1CCN(S(=O)(=O)c2ccc(F)cc2)CC1 | -9 | -0.32 | -3 | 1
CCOc1ccccc1-c1nc(-c2cccc(Br)c2)no1 | -10 | -0.19 | -20 | 8.7*
COc1ccc(CCNC(=O)c2c(O)c3cccc4c3n(c2=O)CC4)cc1 | -5 | -0.15 | -4 | 8.5*
Cc1ccc(NC(=O)c2cc(-n3cnnc3)ccc2Cl)c(C)c1 | 42* | 0.6 | -14 | 0
CC(C)CNC(=O)c1oc2ccccc2c1COc1ccccc1 | -16 | 0.69 | 7 | 8.9*
CC(=O)C(C)Oc1ccc(Cc2ncc(C(F)(F)F)cc2Cl)cc1 (stereo not drawn) | 1 | 0.0058 | -9 | 1
Cc1ccc(-c2nn(CC(=O)NCc3cc(-c4nn(C)c(=O)c5ccccc45)ccc3C)c(=O)c3ccccc23)cc1 | 59* | -0.39 | 4 | 2
CCOC(=O)C1CCN(C(=O)c2ccc(CNS(=O)(=O)c3ccc(C)cc3)cc2)CC1 | 33* | 0.67 | -7 | 0
SMILES | p47phox inh | Dynein transport | p-CIP stab down | RAM network inh
Cc1ccc(S(=O)(=O)N2CCC(=O)N(CCOCc3cccc(F)c3)CC2)cc1 | 1 | 0.64 | -4 | 0
COc1ccc(C2=NN(CC(=O)NCC(OC)OC)C(=O)CC2)cc1 | . | . | 6 | .
O=C(CNC(=S)N(CCCN1CCOCC1)Cc1cccs1)NC1CCCC1 | 35* | 0.72 | -13 | 1
CNc1c([N+](=O)[O-])cnn1-c1ccccn1 | -4 | -0.55 | -2 | -1
CCSc1nnc(NC(=O)c2ccccc2C)s1 | -12 | -0.6 | 14 | 0
Cc1cc(C(=O)Nc2ccc3ccccc3c2)c(C)o1 | . | . | -8 | .
Cc1noc(C)c1C(=O)NC1=NCCS1 | . | . | 5 | .
CC(=O)Nc1ccc(NC(=O)CSc2nnc3c4ccccc4n(C)c3n2)cc1 | 8 | -0.71 | -30 | 8.5*
N#CC(C#N)=c1ccc2c(c1)NC1(CCCCC1)N=2 | 132* | -1.7 | -40 | 7
O=c1[nH]c2ccc(S(=O)(=O)Nc3ccc(-c4nnc5n4CCCCC5)cc3)cc2o1 | 56* | 0.51 | -14 | 0
O=C1c2ccccc2-c2onc3ccc(NCCCn4ccnc4)c1c23 | -237 | 1.6 | 4 | 38*
COc1ccc(CN(C)S(=O)(=O)c2nnc(NC(=O)c3cccc(F)c3)s2)cc1 | . | . | -2 | .
O=C(COC(=O)/C=C/c1ccccc1Cl)NCCNC(=O)COC(=O)/C=C/c1ccccc1Cl | . | . | 10 | .
CCCOc1ccc(-c2nc(C#N)c(N3CCc4ccccc4C3)o2)cc1 | -10 | 0.22 | -6 | 11*
COc1cc(Br)cc(CNc2ccc(F)c([N+](=O)[O-])c2)c1O | -20 | 0.053 | -4 | 8.9*
Cc1cc(C)c(C)c(S(=O)(=O)NCCCn2ccnc2)c1C | . | . | 0 | .
CCN(CC)S(=O)(=O)c1ccc(NC(=O)C2c3ccccc3Oc3ccccc32)cc1 | -21 | -0.74 | 1 | 8.6*
Cc1nc(SCc2ccccc2F)c2cnn(-c3ccccc3)c2n1 | -38 | -0.3 | 3 | 11*
Cc1cc(S(=O)(=O)NCc2ccccc2)ccc1OCC(=O)NCc1ccncc1 | . | . | 3 | .
CCc1ccc(C(=O)C(C)OC(=O)C2COc3ccccc3O2)cc1 (stereo not drawn) | -13 | 0.15 | -9 | 2
Cc1ccc(S(=O)(=O)Nc2ccc(C(OC(=O)c3ccccc3[N+](=O)[O-])(C(F)(F)F)C(F)(F)F)cc2)cc1 | -16 | -0.79 | -10 | 6
N=C1C(c2nc3ccccc3[nH]2)=C(O)CN1NC(=O)COc1cccc(F)c1 | -3 | -0.57 | -2 | 0
O=C(c1cccs1)N1CCc2c([nH]c3ccccc23)C1c1ccc(Cl)cc1 (stereo not drawn) | 31* | 0.2 | 0 | 3
Oc1ccccc1N1CCN(C(=S)NCCc2ccccc2)CC1 | 47* | -0.62 | -12 | 2
Cc1cccc(NS(=O)(=O)c2cn(C)c(=O)n(C)c2=O)c1C | . | . | -9 | .
SMILES | p47phox inh | Dynein transport | p-CIP stab down | RAM network inh
O=C(NCCC(c1ccccc1)c1ccccc1)c1ccc(Br)o1 | -34 | -0.056 | -3 | 10*
O=C(O)c1cc(-c2ccc(/C=C3/SC(=S)N(Cc4ccccc4)C3=O)o2)ccc1Cl | -40 | 1.2 | -8 | 9.4*
CC(=O)N1CCOc2ccc(S(=O)(=O)N3CCC(C(=O)NCc4ccc(F)cc4)CC3)cc21 | . | . | -7 | .
CCn1ncc(Br)c1C(=O)Nc1ccc(C(C)C)cc1 | . | . | -10 | .
O=C(CCc1nc2ccccc2s1)N1CCN(c2ccccc2)CC1 | 4 | 1.1 | -27 | 0
Cc1ccc(NC(=O)CCNS(=O)(=O)c2cccc3nsnc23)cc1F | . | . | -6 | .
CCN1C(=O)C(CC(=O)Nc2ccc(F)cc2)N(Cc2ccco2)C1=S (stereo not drawn) | 0 | 1.4 | 1 | 2
Cc1ccc(-c2csc(N3N=C(c4ccccc4)/C(=C\c4ccc(N(C)C)cc4)C3=O)n2)cc1 | 51* | 1.6 | -4 | 4
C#Cc1ccc([C@H]2C=C(C(=O)O)O[C@@H](OCc3ccc(CO)cc3)C2)cc1 | . | -0.25 | -4 | 3
